Assay outcomes as filed in PubChem.
Shown are actives, neighbours in structure and some others; about 4.1% of the full set was active somewhere.
hERG protect = hERG (human) protection from proarrhythmic block. CHO-hERG, FluxOR thallium flux, dofetilide IC70 present. activation (rescue from dofetilide block), less the hit threshold, % at 10 µM. actives 0.51% (n = 310,000);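 active = activation above the mean of controls blocked by dofetilide plus 5 SD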;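 note: thallium influx through hERG after potassium depolarization seen as dye fluorescence rise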
KCNK3 block = human KCNK3 channel inhibition, primary screen | CHO-KCNK3 thallium flux, FluxOR fluorescence; hits give low values | B-score at 10 µM | actives 0.84% (n = 340,000);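 active = B-score under library mean minus 4 SD, starting fluorescence ratio at most library mean plus 5 SD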;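 note: more negative B-score means stronger inhibition of thallium flux through KCNK3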
KCNQ1 pot = human KCNQ1 channel potentiation or activation; actives 0.35% (n = 310,000); AID 2648; P51787; CHO-K1 KCNQ1, thallium flux FluxOR fluorescence; hits give high values; B-score at 10 µM;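 active = fluorescence ratio B-score, a plate-corrected score, at least three library SD, with initial intensity B-score within 5 SD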
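Test system: CHO-K1 cells stably expressing KCNQ1 / Medium: assay buffer / Also added: depolarizing K+/Tl+ stimulus, K2SO4 and Tl2SO4 each 12.5 mM in 5x stock / Incubation: 90 min dye loading and 20 min compound exposure, both at room temperature / Signal: thallium influx via FluxOR fluorescence, kinetic imaging / Evaluation: B score of baseline-normalized fluorescence ratio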
KCNQ1 inh = human KCNQ1 channel inhibition; P51787; CHO-K1 KCNQ1, FluxOR thallium flux fluorescence; hits give high values; B-score at 10 µM; actives 1.3% (n = 310,000);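 active = compounds whose thallium flux B-score, printed positive for inhibition, exceeds three library SD while starting fluorescence stays within three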;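 note: channel opened by potassium depolarization with thallium stimulus after 20 min compound exposure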
Cl transport mod = modulates chloride dependent transport by human KCC2; Q9H2X9; KCC2 cells, thallium flux FluoZin-2 fluorescence; B-score of Tl+ flux slope (higher = more flux/activation; lower = inhibition) at 10 µM; actives 2.2% (n = 190,000); AID 1456;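 active = thallium flux slope and its plate-corrected score both differing from the plate sample mean at a set confidence after two filtering rounds, in either direction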;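 note: slope of fluorescence scaled to starting intensity during 10 to 20 s after thallium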
KCNK9 inh = inhibitors of human KCNK9 two-pore domain potassium channel; actives 1.2% (n = 310,000); B-score at 10 µM; HEK293 KCNK9, FluxOR thallium flux fluorescence; hits give low values;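 active = ratio B-score over 3 SD below the library mean, with starting fluorescence within 5 SD of its mean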;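 note: negative B-score means less thallium flux so channel inhibition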
KCNK9 block conf = human KCNK9 inhibitor confirmation. shares compounds with KCNK9 inh. HEK293 KCNK9 cells, FluxOR thallium flux fluorescence. inhibition, % at 10 µM. actives 43% (n = 4,900);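 active = thallium signal inhibited by more than 5 SD of the compound-free buffer control wells, on both duplicate plates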
Kir21 sel = tests whether KCNK9 modulators also affect mouse Kir2.1. shares compounds with KCNK9 inh. Kir2.1 cells, FluxOR thallium flux fluorescence. inhibition, % at 10 µM. actives 4% (n = 4,900);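 active = thallium signal drop more than 5 SD beyond the mean of the no-compound control wells, seen in both duplicate plates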;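 note: signal is fluorescence rise after thallium addition divided by baseline fluorescence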
KCNK9 uninduced = second check of KCNK9 modulator effects in non-induced HEK293 cells; FluxOR thallium flux; inhibition, % at 10 µM; AID 492997; actives 40% (n = 4,900); shares compounds with KCNK9 inh;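 active = thallium signal drop beyond 5 SD of the untreated control mean, on both duplicate plates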
Numbers stand for hits; i = inactive; nt = no result given.

SMILES	hERG protect	KCNK3 block	KCNQ1 pot	KCNQ1 inh	Cl transport mod	KCNK9 inh	KCNK9 block conf	Kir21 sel	KCNK9 uninduced
Cc1ccc(C)c(C(=O)COC(=O)c2cc([N+](=O)[O-])ccc2NCCO)c1	i	i	11	i	i	-8.2	59%	i	i
Cc1ccc(Nc2nc3ccccc3nc2-n2nc(C)cc2C)cc1	i	i	i	i	i	-9.8	57%	i	32%
CC(C)c1ccc(/C=C/C(=O)NCCCc2ccccc2)cc1	i	i	i	6	i	i	i	i	i
C#CCn1c(S(=O)(=O)Cc2ccc(OC)cc2)nc(-c2ccccc2)c1-c1ccccc1	i	-9.38	i	i	i	-18.4	62.5%	i	25.5%
O=C(CCCOc1ccccc1)NC1CCCc2ccccc21 (stereo not drawn)	i	i	i	i	i	i	i	i	i
COc1ccc(CC2(CO)CCN(Cc3cccc4nccnc34)CC2)cc1	i	i	i	i	i	i	nt	nt	nt
Cc1ccc(S(=O)(=O)n2nc(OC(=O)c3c(F)cccc3Cl)cc2N)cc1	i	i	i	i	nt	-20	61%	i	36%
CC(C)[C@H](NC(=O)c1ccccc1)C(=O)OCC(=O)c1ccc(S(=O)(=O)N2CCCCC2)cc1	i	i	i	i	nt	i	nt	nt	nt
CCOc1cc(CNc2ccc3c(c2)OCCO3)cc(Br)c1OCC	i	i	i	i	i	i	i	i	i
Cc1ccc(CN2CCN(/N=C/C=C/c3ccccc3[N+](=O)[O-])CC2)cc1	i	i	i	i	i	i	i	i	i
CCc1ccc2c(c1)C(=O)C[C@]1(CCC[C@H](C)C1)O2	i	i	i	i	nt	i	nt	nt	nt
O=[N+]([O-])c1ccccc1/C=C/C=N/Nc1ccc(S(=O)(=O)Nc2ccc(Cl)cc2)cc1[N+](=O)[O-]	i	i	i	i	i	i	nt	nt	nt
COC(=O)c1cn(C(=O)c2ccccc2Cl)c2ccccc12	i	i	i	i	i	i	nt	nt	nt
CC(C(=O)NC1C=CS(=O)(=O)C1)N1C(=O)/C(=C/c2cccc(Cl)c2)SC1=S (stereo not drawn)	i	i	i	i	nt	i	i	i	i
CS(=O)(=O)N(CC(=O)Nc1cccc([N+](=O)[O-])c1)c1cccc(F)c1	i	i	i	i	i	i	nt	nt	nt
CCOC(=O)[C@@H]1[C@H]2COc3ccc(Br)cc3[C@H]2N2C(=O)N(c3ccc(Br)cc3)C(=O)[C@]12C	i	i	i	i	nt	-16	70%	i	28%
COc1ccc(-c2cc(C(F)(F)F)n3ncc(C(=O)N(C)Cc4ccccc4)c3n2)cc1	i	i	i	i	i	i	i	i	i
COc1cc(/C=C2\C(=N)N3N=C(S(C)(=O)=O)SC3=NC2=O)cc(OC)c1OCCOc1ccccc1C	i	i	i	i	nt	i	i	i	i
CCCN1Cc2cccc(C(=O)Nc3ccc(CC)cc3)c2C1=O	i	i	i	i	nt	i	nt	nt	nt
C=CCC1(CC=C)CCCN1C(=O)c1cc(COc2ccc(F)c(F)c2)on1	i	i	i	10	nt	i	i	i	i
Cc1ccc(NC(=O)O/N=C2\CCCCC2c2ccc([N+](=O)[O-])cc2[N+](=O)[O-])cc1 (stereo not drawn)	i	i	i	i	i	-10	65%	i	32%
COc1ccc(CNC(=O)CSCc2cnn(-c3ccccc3)c2-n2cccc2)cc1	i	i	i	i	i	i	i	i	i
Cc1cc(C)cc(C(=O)N2CCCCC2)c1	nt	i	nt	nt	nt	nt	nt	nt	nt
O=C(Nc1cccc(NC(=O)c2ccc(Cl)cc2)n1)c1ccc(Cl)cc1	i	i	i	i	nt	i	nt	nt	nt
CCNc1c2c3c(cccc3n(C)c1=O)C(=O)c1ccccc1-2	i	nt	i	i	i	i	nt	nt	nt
O=C(Nc1c(S(=O)(=O)c2ccc(Cl)cc2)csc1Br)c1ccccc1Cl	i	i	i	i	i	-11	38%	i	35%
CC(=O)N(C)C1=C(O)c2ccccc2C(=O)C1=O	i	i	i	i	i	i	nt	nt	nt
